Records with an inconclusive call do not appear.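 The calls were made as follows, unless noted: active = viability at or below 27.92% in each of two runs, the all-compound median minus 4 SD; inconclusive = no clear call, values can overlap the other calls; inactive = the rest.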
Experiments:
[1] = OD615 S. cerevisiae growth inhibition, permissive medium, pilot counter-assay, permissive growth control for S. cerevisiae lifespan shortening project (AID 705;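 active = growth inhibition above 25% in both replicates, a cutoff set 3 SD above the mean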); conditions: OD615, 24 h, at 10 µM, stronger effect = higher value
Method in brief: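 Test system: Saccharomyces cerevisiae strain carrying genetically modified DeaD replicative-lifespan system; buffer or medium: SC raffinose/galactose permissive medium; dosing: one dose 10 µM, DMSO 0.25% final; times: 24 h exposure, 30 °C; measured by: OD at 615 nm; read-out basis: growth inhibition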

[2] = Restrictive medium S. cerevisiae growth inhibition, OD615, pilot screen of yeast lifespan reduction project, restrictive growth control (AID 706;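 active = growth inhibition above a set limit, 3 SD over mean compound inhibition, in both replicates, cut at about 43% in these data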;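 also: modified DeaD lifespan yeast strain shifted to restrictive glucose medium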); conditions: OD615, 48 h, at 10 µM, stronger effect = higher value
Method in brief: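 material = engineered S. cerevisiae DeaD strain | buffer or medium = glucose-based CSMM-D restrictive medium | dosing = one concentration, 10 µM final, 0.25% DMSO | schedule = 4 h pre-growth plus 48 h compound exposure, 30 °C | detection = OD615 absorbance reading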

[3] = viability gain of MRP-1-high H69AR cells under doxorubicin, pilot screen, MRP-1 activator project, CellTiter-Glo, duplicate (AID 807;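 active = viability increase at or above a cutoff of the median across tested compounds plus 3 SD, cut at about 8.5% in these data, passing the limit was not always enough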;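 also: compound pretreatment 18-22 h then 72 h combined with doxorubicin; 0% = doxorubicin alone and 100% = vehicle without doxorubicin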); conditions: H69AR viability with doxorubicin, CellTiter-Glo luminescence; at 10 µM; stronger effect = higher value
[4] = growth suppression of beta-catenin knockout HCT116, pilot screen, human colon tumor cells (AID 823;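 active = cell viability at or below a set limit in both duplicate runs, the limit being the all-compound median minus 4 SD, cut at about 23% in these data, passing the limit was not always enough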;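 also: 0% = wells killed by 20 µM Hyamine and 100% = untreated DMSO cell wells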); conditions: CellTiter-Glo, 60 h, at 10 µM, stronger effect = lower value
[5] = growth suppression of PTEN-deleted HCT116, pilot screen, cell-based, HCT116 clonal line, CellTiter-Glo (AID 824); conditions: 60 h, at 10 µM, stronger effect = lower value;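 also: 0% = 20 µM Hyamine control and 100% = vehicle cell control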
[6] = inhibitors of the yeast RAM network, pilot screen, dse1pr::URA3 reporter, 5-FOA selection (AID 869;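 active = inhibition over a set limit, the all-compound mean plus 3 SD, in both replicate runs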;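 also: 0% = DMSO wells with no growth and 100% = 10 µM 1-NA-PP1 with full growth; RAM network block rescues cells from 5-FOA so hits raise OD615 growth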); conditions: S. cerevisiae dse1pr::URA3 5-FOA growth, OD615, 2 d; at 10 µM; stronger effect = higher value; strain carries analog-sensitive mutant Cbk1 kinase
[7] = RAM signaling pathway blockade in yeast – S. cerevisiae, Pdr1DBD-CYC8 efflux-inhibited sensitized strain, primary screen (AID 1298;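 active = RAM network inhibition above 8.4% in each of two replicates, 3 SD over the compound average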;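 also: 0% = DMSO untreated cells without growth and 100% = 10 µM 1-NA-PP1 full growth; higher means more yeast growth rescued from 5-FOA killing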); conditions: S. cerevisiae cbk1-as DSE1-URA3 strain, 5-FOA growth OD615, 2 d; at 50 µM; stronger effect = higher value

O=C1c2ccccc2C(=O)N1Cc1nc2ccccc2c(=O)n1CCCn1ccnc1
inactive: growth inhibition [1] -3.57% | growth inhibition [2] 0.74% | viability increase [3] -1.98% | viability [4] 96.3% | viability [5] 101% | inhibition [6] 0.915% | RAM network inhibition [7] 4.3%

COc1cc(NS(=O)(=O)c2ccc(NC(=O)C34CC5CC(CC(C5)C3)C4)cc2)ncn1
inactive: growth inhibition [1] -0.475% | growth inhibition [2] -24.6% | viability increase [3] -1.47% | viability [4] 98.1% | viability [5] 91.9% | inhibition [6] 2.73% | RAM network inhibition [7] 8.43%

O=C(NCc1ccc(F)cc1)c1cc2n(n1)C(C(F)(F)F)CC(C1CC1)N2 (configuration not stated)
inactive: growth inhibition [1] -4.54% | growth inhibition [2] -7.74% | viability increase [3] -0.43% | viability [4] 106% | viability [5] 96% | inhibition [6] 4.14% | RAM network inhibition [7] 4.9%

CCOC(=O)Cn1c(=O)oc2cc(S(=O)(=O)N3CCC(N4CCCCC4)CC3)ccc21
inactive: growth inhibition [1] -7.51% | growth inhibition [2] -9.77% | viability increase [3] 0.75% | viability [4] 101% | viability [5] 105% | inhibition [6] 1.06% | RAM network inhibition [7] 0.21%

COc1cccc2c(=O)n(CC(=O)NC3CCCC3)ccc12
inactive: growth inhibition [1] -19.3% | growth inhibition [2] -5.62% | viability increase [3] -1.22% | viability [4] 99.1% | viability [5] 94% | inhibition [6] -0.215% | RAM network inhibition [7] 3.83%

CCCc1cc(C(=O)NCC(C)C)no1
inactive: growth inhibition [1] -3.57% | growth inhibition [2] 13.8% | viability increase [3] 0.64% | viability [4] 109% | viability [5] 101% | inhibition [6] 1.85% | RAM network inhibition [7] 1.2%

O=C(Cn1cc2c(n1)CCCC2)NCc1cccs1
inactive: growth inhibition [1] -4.03% | growth inhibition [2] -3.48% | viability increase [3] -0.37% | viability [4] 105% | viability [5] 93% | inhibition [6] 1.2% | RAM network inhibition [7] 0.81%

CCC1CC(C)(C(=O)Nc2ccc(S(N)(=O)=O)cc2)OC1=O (configuration not stated)
inactive: growth inhibition [1] -2.94% | growth inhibition [2] 3.6% | viability increase [3] 1.12% | viability [4] 102% | viability [5] 98.1% | inhibition [6] 1.36% | RAM network inhibition [7] 3.69%

Cc1ccc(CCNC(=O)C2CCCN(S(=O)(=O)c3c(C)noc3/C=C/N(C)C)C2)cc1 (configuration not stated)
inactive: growth inhibition [1] -1.76% | growth inhibition [2] 6.26% | viability increase [3] -1.67% | viability [4] 88.1% | viability [5] 74.1% | inhibition [6] 1.85% | RAM network inhibition [7] 1.68%

COc1ccc(NC(=O)c2cc3c(=O)n(C)c4ccccc4c3n2C)cc1OC
inactive: growth inhibition [1] -0.735% | growth inhibition [2] -6.07% | viability increase [3] -5.17% | viability [4] 93.8% | viability [5] 80.9% | inhibition [6] 2.05% | RAM network inhibition [7] 5.74%

O=c1sc(N2CCN(c3ccccc3F)CC2)nc2ccsc12
inactive: growth inhibition [1] -7.07% | growth inhibition [2] -8.01% | viability increase [3] -1.94% | viability [4] 85.3% | viability [5] 81.9% | inhibition [6] 3.63% | RAM network inhibition [7] 7.46%

Cc1ccc2cc(CCNC(=O)CC(C)C)c(=O)[nH]c2c1
inactive: growth inhibition [1] -7.75% | growth inhibition [2] -0.53% | viability increase [3] 0.14% | viability [4] 105% | viability [5] 103% | inhibition [6] 1.69% | RAM network inhibition [7] 3.87%

COc1ccc(C)cc1NC(=O)c1cnc2scc(C)n2c1=O
inactive: growth inhibition [1] 9.45% | growth inhibition [2] -0.68% | viability increase [3] -5.49% | viability [4] 87.8% | viability [5] 84.8% | inhibition [6] 3.21% | RAM network inhibition [7] 3.95%

COc1ccc(-c2cn3c(C)c(C(=O)N4CCN(c5ccccc5)CC4)sc3n2)cc1
inactive: growth inhibition [1] -0.58% | growth inhibition [2] -13.6% | viability increase [3] -1.3% | viability [4] 101% | viability [5] 95.6% | inhibition [6] 1.88% | RAM network inhibition [7] 0.88%

COc1ccc2nc(SCc3nc(N)nc(Nc4ccccc4)n3)[nH]c2c1
inactive: growth inhibition [1] -8.8% | growth inhibition [2] 15.4% | viability increase [3] 0.65% | viability [4] 67.7% | viability [5] 80.3% | inhibition [6] 0.72% | RAM network inhibition [7] 6.33%

Cc1cc(NC(=O)CSc2nnc(Cc3cccn3C)n2CCc2ccccc2)no1
inactive: growth inhibition [1] 6.44% | growth inhibition [2] 14.2% | viability increase [3] -2.85% | viability [4] 93.2% | viability [5] 89.4% | inhibition [6] 0.955% | RAM network inhibition [7] 7.83%

CCC(CC)c1nnc(NC(=O)c2c(-c3ccccc3)noc2C)s1
inactive: growth inhibition [1] -10.7% | growth inhibition [2] 3.94% | viability increase [3] -1.44% | viability [4] 90.2% | viability [5] 93.9% | inhibition [6] 0.27% | RAM network inhibition [7] 2.57%

CCNc1nc2c(c(=O)[nH]c(=O)n2C)n1Cc1ccc(F)cc1
inactive: growth inhibition [1] -8.34% | growth inhibition [2] -8.31% | viability increase [3] -3.05% | viability [4] 99% | viability [5] 85.2% | inhibition [6] 0.035% | RAM network inhibition [7] 4.88%

CCc1c(C)sc(NC(=O)c2cccs2)c1C(=O)OC(C)C
inactive: growth inhibition [1] -3.37% | growth inhibition [2] 5.3% | viability increase [3] 4.48% | viability [4] 77.5% | viability [5] 79.1% | inhibition [6] 1.9% | RAM network inhibition [7] 5.72%

CCOC(=O)c1ccc(NC(=O)C(C)N2C(=O)c3ccccc3C2=O)cc1 (configuration not stated)
inactive: growth inhibition [1] -13.1% | growth inhibition [2] -21.9% | viability increase [3] 0.15% | viability [4] 104% | viability [5] 100% | inhibition [6] 0.645% | RAM network inhibition [7] 4.7%

CCN(c1ccccc1)c1cc(C)nc2ncnn12
inactive: growth inhibition [1] -18% | growth inhibition [2] -1.56% | viability increase [3] -3.24% | viability [4] 96.7% | viability [5] 94.9% | inhibition [6] 1.6% | RAM network inhibition [7] 4.57%

CCCCS(=O)CC(COCc1ccccc1)OC(=O)CSc1nc(C)cc(C)n1 (configuration not stated)
inactive: growth inhibition [1] -8.16% | growth inhibition [2] -22% | viability increase [3] -1.32% | viability [4] 97.6% | viability [5] 94.7% | inhibition [6] 0.95% | RAM network inhibition [7] 3.07%

Cc1ccc(-c2nc(C#N)c(NCCN3CCCCC3)o2)cc1
inactive: growth inhibition [1] 12.4% | growth inhibition [2] -1.35% | viability increase [3] -3.34% | viability [4] 92.5% | viability [5] 92.5% | inhibition [6] 1.4% | RAM network inhibition [7] -1.13%

COc1cccc(-n2nnc3c(=O)n(CC(=O)NCC4CCCO4)cnc32)c1 (configuration not stated)
inactive: growth inhibition [1] 2.81% | growth inhibition [2] -2.83% | viability increase [3] 0.22% | viability [4] 101% | viability [5] 93.7% | inhibition [6] -0.415% | RAM network inhibition [7] 5.27%

CCC1CCCCN1C(=O)c1cc2cc(Br)ccc2oc1=O (configuration not stated)
inactive: growth inhibition [1] -9.03% | growth inhibition [2] -15.9% | viability increase [3] -2.87% | viability [4] 106% | viability [5] 94.8% | inhibition [6] 0.68% | RAM network inhibition [7] 2.89%

O=C(NCC1COc2ccccc2O1)C1CCC(CNc2c(N3CCCCC3)c(=O)c2=O)CC1 (configuration not stated)
inactive: growth inhibition [1] -8.76% | growth inhibition [2] -9.54% | viability increase [3] 0.01% | viability [4] 88.6% | viability [5] 86.4% | inhibition [6] 2.89% | RAM network inhibition [7] 4.02%

COc1ccc(C(=O)N2CCN(c3ccc(C)c(C)c3)CC2)cc1OC
inactive: growth inhibition [1] -6.27% | growth inhibition [2] -4.04% | viability increase [3] -0.89% | viability [4] 99.5% | viability [5] 92% | inhibition [6] 0.21% | RAM network inhibition [7] 2.55%

Oc1c(C(c2ccccc2)N2CCN(Cc3ccccc3)CC2)sc2ncnn12 (configuration not stated)
inactive: growth inhibition [1] -6.68% | growth inhibition [2] -5.08% | viability increase [3] 1.62% | viability [4] 89.7% | viability [5] 84.7% | inhibition [6] 1.79% | RAM network inhibition [7] 0.68%

COC(=O)c1nc2n(n1)C(c1cccc(Cl)c1)C1=C(CC(C)(C)CC1=O)N2 (configuration not stated)
inactive: growth inhibition [1] 2.12% | growth inhibition [2] -2.75% | viability increase [3] -2.72% | viability [4] 98.7% | viability [5] 99.8% | inhibition [6] 0.75% | RAM network inhibition [7] -0.77%

Cc1cnn(-c2ccc3nnc(-c4ccc(Br)cc4)n3n2)c1
inactive: growth inhibition [1] -5.48% | growth inhibition [2] -11.2% | viability increase [3] -4.96% | viability [4] 85.9% | viability [5] 84.1% | inhibition [6] 1.4% | RAM network inhibition [7] 3.52%

Cc1nn2c(=O)cc(CSc3nc4ccccc4[nH]3)nc2s1
inactive: growth inhibition [1] -3.92% | growth inhibition [2] 2.41% | viability increase [3] -2.31% | viability [4] 103% | viability [5] 103% | inhibition [6] 1.35% | RAM network inhibition [7] 0.17%

CC(=O)Oc1ccc(C(=O)Nc2nccs2)cc1
inactive: growth inhibition [1] -7.33% | growth inhibition [2] -14.7% | viability increase [3] -4.75% | viability [4] 88.2% | viability [5] 80.3% | inhibition [6] 3.5% | RAM network inhibition [7] 0.1%

CC1CCN(c2nc3ccccc3nc2C(C#N)S(=O)(=O)c2ccccc2)CC1 (configuration not stated)
inactive: growth inhibition [1] -32.5% | growth inhibition [2] -14.6% | viability increase [3] -2.55% | viability [4] 91.4% | viability [5] 95.1% | inhibition [6] 1.22% | RAM network inhibition [7] 4.37%

CC1(C)NC(C)(C)c2nonc2/C1=N\O
inactive: growth inhibition [1] -15.2% | growth inhibition [2] -9.79% | viability increase [3] 0.39% | viability [4] 99.3% | viability [5] 102% | inhibition [6] 1.34% | RAM network inhibition [7] -0.43%

COc1ccccc1S(=O)(=O)Cc1ccc(C(=O)NCCN(C)C)o1
inactive: growth inhibition [1] -6.73% | growth inhibition [2] 5% | viability increase [3] -0.73% | viability [4] 106% | viability [5] 98.2% | inhibition [6] 1.9% | RAM network inhibition [7] 0.1%

Cc1cc(C)n2nc(SCC(=O)Nc3ccc(F)cc3)nc2n1
inactive: growth inhibition [1] -11.7% | growth inhibition [2] -10.9% | viability increase [3] -1.21% | viability [4] 111% | viability [5] 98.5% | inhibition [6] 2.25% | RAM network inhibition [7] -0.94%
